Measurements reported in ChEMBL document CHEMBL4354843, “Structure-Based Design of a Potent and Selective Covalent Inhibitor for SRC Kinase That Targets a P-Loop Cysteine” (J Med Chem, 2020).

What was measured:
[1] = biological target: Tyrosine-protein kinase ABL2 (Homo sapiens) (UniProt P42684); assay: Binding affinity to wild-type human ABL2 (A248 to G542 residues) expressed in bacterial expression system assessed as residual binding level at 1 uM by Kinomescan method relative to control
How it was run: (§1)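 KinomeScan, an active site-directed competition binding panel of 468 kinases. The test compound was at 1 μM. The readout is remaining kinase binding as a percentage of the DMSO control. Scores above 35% were treated as weak binding and not listed.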

[2] = biological target: Activin receptor type-1 (Homo sapiens) (UniProt Q04771); assay: Binding affinity to wild-type human ACVR1 (C188 to C509 residues) expressed in bacterial expression system assessed as residual binding level at 1 uM by Kinomescan method relative to control
How it was run: (§2)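 Active-site-directed KinomeScan competition binding panel covering 468 kinases, compound tested at 1 μM. Each readout is the kinase signal remaining with compound, expressed as a percentage of the DMSO control. […]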

[3] = biological target: Activin receptor type-2A (Homo sapiens) (UniProt P27037); assay: Binding affinity to wild-type human ACVR2A (V171 to T499 residues) expressed in bacterial expression system assessed as residual binding level at 1 uM by Kinomescan method relative to control; how it was run: as §2
[4] = biological target: Mitogen-activated protein kinase kinase kinase 6 (Homo sapiens) (UniProt O95382); assay: Binding affinity to wild-type human partial length ASK2 (M278 to R972 residues) expressed in mammalian expression system assessed as residual binding level at 1 uM by Kinomescan method relative to control; how it was run: as §1
[5] = biological target: Bone morphogenetic protein receptor type-1B (Homo sapiens) (UniProt O00238); assay: Binding affinity to wild-type human partial length BMPR1B (D178 to L502 residues) expressed in mammalian expression system assessed as residual binding level at 1 uM by Kinomescan method relative to control
[6] = biological target: Bone morphogenetic protein receptor type-2 (Homo sapiens) (UniProt Q13873); assay: Binding affinity to wild-type human partial length BMPR2 (R179 to Q526 residues) expressed in mammalian expression system assessed as residual binding level at 1 uM by Kinomescan method relative to control
Bone morphogenetic protein receptor type-2 (Homo sapiens), sequence (Q13873 whole entry, the tested form may be a part): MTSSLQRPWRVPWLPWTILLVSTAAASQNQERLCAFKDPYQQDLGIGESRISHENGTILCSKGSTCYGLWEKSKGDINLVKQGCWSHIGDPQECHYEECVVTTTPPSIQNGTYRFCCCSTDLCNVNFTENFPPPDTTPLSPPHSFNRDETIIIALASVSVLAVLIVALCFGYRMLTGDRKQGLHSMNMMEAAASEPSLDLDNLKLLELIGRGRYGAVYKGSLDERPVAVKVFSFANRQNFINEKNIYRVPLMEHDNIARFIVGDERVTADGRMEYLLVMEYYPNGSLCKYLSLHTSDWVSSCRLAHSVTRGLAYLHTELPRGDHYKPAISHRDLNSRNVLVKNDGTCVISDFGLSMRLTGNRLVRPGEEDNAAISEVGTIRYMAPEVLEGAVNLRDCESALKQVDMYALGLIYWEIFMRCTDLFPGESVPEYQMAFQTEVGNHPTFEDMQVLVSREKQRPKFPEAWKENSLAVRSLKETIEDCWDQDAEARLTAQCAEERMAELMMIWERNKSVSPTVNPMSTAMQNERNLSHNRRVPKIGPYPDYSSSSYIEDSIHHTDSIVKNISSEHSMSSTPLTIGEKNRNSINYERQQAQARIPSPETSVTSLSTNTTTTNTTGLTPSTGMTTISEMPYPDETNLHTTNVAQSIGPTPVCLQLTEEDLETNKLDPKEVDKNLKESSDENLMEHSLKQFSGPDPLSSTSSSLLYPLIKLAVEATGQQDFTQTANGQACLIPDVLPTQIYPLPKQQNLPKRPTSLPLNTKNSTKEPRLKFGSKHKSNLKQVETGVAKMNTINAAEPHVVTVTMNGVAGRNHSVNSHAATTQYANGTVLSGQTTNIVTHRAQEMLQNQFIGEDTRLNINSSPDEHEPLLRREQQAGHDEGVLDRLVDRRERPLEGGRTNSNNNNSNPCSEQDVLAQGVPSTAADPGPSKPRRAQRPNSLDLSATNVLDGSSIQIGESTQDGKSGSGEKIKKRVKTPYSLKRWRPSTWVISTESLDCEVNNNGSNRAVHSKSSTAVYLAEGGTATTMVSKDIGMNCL

[7] = biological target: Dual specificity protein kinase CLK3 (Homo sapiens) (UniProt P49761); assay: Binding affinity to wild-type human full length CLK3 (M1 to R490 residues) expressed in bacterial expression system assessed as residual binding level at 1 uM by Kinomescan method relative to control; how it was run: as §2
[8] = biological target: Macrophage colony-stimulating factor 1 receptor (Homo sapiens) (UniProt P07333); assay: Binding affinity to wild-type human partial length autoinhibited CSF1R (Y538 to S939 residues) expressed in mammalian expression system assessed as residual binding level at 1 uM by Kinomescan method relative to control
How it was run: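 Active site-directed competition binding panel (KinomeScan, 468 kinases). Test compound at 1 μM. Read-out is kinase binding remaining versus DMSO control, expressed as percent of control. Scores above 35% are treated as weak binding.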

[9] = biological target: Dual specificity tyrosine-phosphorylation-regulated kinase 1A (Homo sapiens) (UniProt Q13627); assay: Binding affinity to wild-type human partial length DYRK1A (H129 to S509 residues) expressed in mammalian expression system assessed as residual binding level at 1 uM by Kinomescan method relative to control
[10] = biological target: Dual specificity tyrosine-phosphorylation-regulated kinase 1B (Homo sapiens) (UniProt Q9Y463); assay: Binding affinity to wild-type human full length DYRK1B (M1 to S629 residues) expressed in bacterial expression system assessed as residual binding level at 1 uM by Kinomescan method relative to control; how it was run: as §2
Dual specificity tyrosine-phosphorylation-regulated kinase 1B (Homo sapiens), sequence (Q9Y463 whole entry, looked up, the tested form may be a part): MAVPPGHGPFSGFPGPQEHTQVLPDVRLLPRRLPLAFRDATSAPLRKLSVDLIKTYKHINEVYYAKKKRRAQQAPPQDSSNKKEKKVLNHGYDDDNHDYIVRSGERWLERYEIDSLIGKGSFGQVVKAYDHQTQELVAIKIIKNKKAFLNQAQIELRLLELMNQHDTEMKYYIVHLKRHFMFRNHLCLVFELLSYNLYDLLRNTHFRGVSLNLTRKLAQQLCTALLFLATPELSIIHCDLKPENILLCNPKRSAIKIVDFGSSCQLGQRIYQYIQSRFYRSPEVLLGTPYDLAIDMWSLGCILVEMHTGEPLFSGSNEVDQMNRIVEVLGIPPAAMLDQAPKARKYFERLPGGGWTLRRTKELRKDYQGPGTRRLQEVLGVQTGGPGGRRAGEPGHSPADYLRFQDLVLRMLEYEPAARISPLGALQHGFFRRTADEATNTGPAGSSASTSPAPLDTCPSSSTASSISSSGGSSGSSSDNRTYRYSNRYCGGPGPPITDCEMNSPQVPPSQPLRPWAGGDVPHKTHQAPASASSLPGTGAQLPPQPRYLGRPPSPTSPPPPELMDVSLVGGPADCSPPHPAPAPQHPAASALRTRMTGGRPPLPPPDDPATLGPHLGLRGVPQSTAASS

[11] = biological target: G protein-coupled receptor kinase 3 (Homo sapiens) (UniProt P35626); assay: Binding affinity to wild-type human full length GRK3 (M1 to L688 residues) expressed in mammalian expression system assessed as residual binding level at 1 uM by Kinomescan method relative to control; how it was run: as §2
[12] = biological target: Homeodomain-interacting protein kinase 3 (Homo sapiens) (UniProt Q9H422); assay: Binding affinity to wild-type human partial length HIPK3 (M153 to N562 residues) expressed in mammalian expression system assessed as residual binding level at 1 uM by Kinomescan method relative to control
How it was run: (§3)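 Active-site-directed competition binding panel of 468 kinases (KinomeScan), compound at 1 μM. The read-out is kinase remaining bound, given as a percentage of the DMSO control. […]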

[13] = biological target: Tyrosine-protein kinase ITK/TSK (Homo sapiens) (UniProt Q08881); assay: Binding affinity to wild-type human partial length ITK (R335 to L620 residues) expressed in bacterial expression system assessed as residual binding level at 1 uM by Kinomescan method relative to control
[14] = biological target: LIM domain kinase 2 (Homo sapiens) (UniProt P53671); assay: Binding affinity to wild-type human full length LIMK2 (M1 to P638 residues) expressed in bacterial expression system assessed as residual binding level at 1 uM by Kinomescan method relative to control; how it was run: as §2
[15] = biological target: Serine/threonine-protein kinase 10 (Homo sapiens) (UniProt O94804); assay: Binding affinity to wild-type human partial length LOK (E16 to V314 residues) expressed in bacterial expression system assessed as residual binding level at 1 uM by Kinomescan method relative to control; how it was run: as §3
Serine/threonine-protein kinase 10 (Homo sapiens), sequence (O94804 whole entry, looked up, the tested form may be a part): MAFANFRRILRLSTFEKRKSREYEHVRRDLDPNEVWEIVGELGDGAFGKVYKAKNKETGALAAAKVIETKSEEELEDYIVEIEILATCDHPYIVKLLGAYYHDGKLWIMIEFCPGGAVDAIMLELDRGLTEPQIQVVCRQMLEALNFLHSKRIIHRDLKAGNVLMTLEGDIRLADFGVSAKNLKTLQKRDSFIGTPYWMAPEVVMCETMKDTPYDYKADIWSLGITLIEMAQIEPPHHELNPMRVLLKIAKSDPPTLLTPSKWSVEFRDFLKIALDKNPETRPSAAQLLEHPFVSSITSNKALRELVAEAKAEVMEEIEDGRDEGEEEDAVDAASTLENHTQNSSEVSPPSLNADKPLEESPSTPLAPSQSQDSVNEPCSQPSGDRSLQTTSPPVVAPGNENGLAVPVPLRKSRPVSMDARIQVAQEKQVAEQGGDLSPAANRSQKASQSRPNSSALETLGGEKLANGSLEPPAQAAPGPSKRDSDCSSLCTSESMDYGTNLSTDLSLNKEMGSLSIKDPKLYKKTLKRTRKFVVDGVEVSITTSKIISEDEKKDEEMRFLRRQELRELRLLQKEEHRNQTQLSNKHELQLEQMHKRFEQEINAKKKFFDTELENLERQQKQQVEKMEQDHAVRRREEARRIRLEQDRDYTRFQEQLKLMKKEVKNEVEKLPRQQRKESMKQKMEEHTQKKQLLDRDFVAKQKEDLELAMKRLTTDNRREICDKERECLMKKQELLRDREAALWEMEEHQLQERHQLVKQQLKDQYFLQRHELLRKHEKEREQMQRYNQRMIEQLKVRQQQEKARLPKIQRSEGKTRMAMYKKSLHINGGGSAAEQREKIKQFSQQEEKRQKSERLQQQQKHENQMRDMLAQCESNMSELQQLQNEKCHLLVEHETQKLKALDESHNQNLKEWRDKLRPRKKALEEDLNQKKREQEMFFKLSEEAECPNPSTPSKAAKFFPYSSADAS

[16] = biological target: Serine/threonine-protein kinase MARK2 (Homo sapiens) (UniProt Q7KZI7); assay: Binding affinity to wild-type human partial length MARK2 (M1 to R450 residues) expressed in bacterial expression system assessed as residual binding level at 1 uM by Kinomescan method relative to control
[17] = biological target: Muscle, skeletal receptor tyrosine-protein kinase (Homo sapiens) (UniProt O15146); assay: Binding affinity to wild-type human partial length MUSK (M553 to V869 residues) expressed in bacterial expression system assessed as residual binding level at 1 uM by Kinomescan method relative to control
[18] = biological target: Serine/threonine-protein kinase 38 (Homo sapiens) (UniProt Q15208); assay: Binding affinity to wild-type human partial length NDR1 (N33 to E449 residues) expressed in mammalian expression system assessed as residual binding level at 1 uM by Kinomescan method relative to control; how it was run: as §3
[19] = biological target: Ribosomal protein S6 kinase beta-1 (Homo sapiens) (UniProt P23443); assay: Binding affinity to wild-type human partial length S6K1 (M1 to S421 residues) expressed in mammalian expression system assessed as residual binding level at 1 uM by Kinomescan method relative to control
[20] = biological target: Tyrosine-protein kinase Srms (Homo sapiens) (UniProt Q9H3Y6); assay: Binding affinity to wild-type human partial length SRMS (L208 to P488 residues) expressed in mammalian expression system assessed as residual binding level at 1 uM by Kinomescan method relative to control
[21] = biological target: Serine/threonine-protein kinase ULK1 (Homo sapiens) (UniProt O75385); assay: Binding affinity to wild-type human partial length ULK1 (M1 to T309 residues) expressed in mammalian expression system assessed as residual binding level at 1 uM by Kinomescan method relative to control
Serine/threonine-protein kinase ULK1 (Homo sapiens), sequence (O75385 whole entry, the tested form may be a part): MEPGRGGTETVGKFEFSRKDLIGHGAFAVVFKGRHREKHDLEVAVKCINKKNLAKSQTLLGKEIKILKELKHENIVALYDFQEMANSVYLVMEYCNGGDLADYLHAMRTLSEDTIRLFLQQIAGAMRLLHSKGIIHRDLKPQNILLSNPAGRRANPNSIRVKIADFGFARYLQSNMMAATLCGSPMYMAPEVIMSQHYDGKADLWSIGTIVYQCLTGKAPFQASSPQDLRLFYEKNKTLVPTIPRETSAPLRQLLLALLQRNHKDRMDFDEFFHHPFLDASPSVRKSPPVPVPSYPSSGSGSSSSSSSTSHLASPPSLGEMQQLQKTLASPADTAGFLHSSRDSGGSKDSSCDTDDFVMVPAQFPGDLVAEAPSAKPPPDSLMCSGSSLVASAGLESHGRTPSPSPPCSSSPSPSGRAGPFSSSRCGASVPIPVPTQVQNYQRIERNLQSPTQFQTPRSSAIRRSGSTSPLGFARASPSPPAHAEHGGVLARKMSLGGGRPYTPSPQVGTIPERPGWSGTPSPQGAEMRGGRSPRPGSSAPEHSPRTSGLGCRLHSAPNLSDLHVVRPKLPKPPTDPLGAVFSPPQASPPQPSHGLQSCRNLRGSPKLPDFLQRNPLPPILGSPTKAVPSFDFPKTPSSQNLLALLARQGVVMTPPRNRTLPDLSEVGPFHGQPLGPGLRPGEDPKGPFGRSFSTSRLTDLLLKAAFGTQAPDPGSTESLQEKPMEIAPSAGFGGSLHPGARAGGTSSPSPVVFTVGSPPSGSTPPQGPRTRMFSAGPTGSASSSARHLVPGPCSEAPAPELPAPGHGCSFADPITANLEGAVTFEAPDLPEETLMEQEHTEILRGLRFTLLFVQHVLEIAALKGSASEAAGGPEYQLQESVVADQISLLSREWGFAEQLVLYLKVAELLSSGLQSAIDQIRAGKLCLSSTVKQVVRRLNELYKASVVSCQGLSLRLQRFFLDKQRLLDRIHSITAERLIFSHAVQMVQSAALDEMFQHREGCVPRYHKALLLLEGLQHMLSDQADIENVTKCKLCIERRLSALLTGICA

[22] = biological target: Serine/threonine-protein kinase 32B (Homo sapiens) (UniProt Q9NY57); assay: Binding affinity to wild-type human full length YANK2 (M1 to S414 residues) expressed in bacterial expression system assessed as residual binding level at 1 uM by Kinomescan method relative to control

Tyrosine-protein kinase ABL2 (Homo sapiens), sequence (P42684 whole entry, the tested form may be a part): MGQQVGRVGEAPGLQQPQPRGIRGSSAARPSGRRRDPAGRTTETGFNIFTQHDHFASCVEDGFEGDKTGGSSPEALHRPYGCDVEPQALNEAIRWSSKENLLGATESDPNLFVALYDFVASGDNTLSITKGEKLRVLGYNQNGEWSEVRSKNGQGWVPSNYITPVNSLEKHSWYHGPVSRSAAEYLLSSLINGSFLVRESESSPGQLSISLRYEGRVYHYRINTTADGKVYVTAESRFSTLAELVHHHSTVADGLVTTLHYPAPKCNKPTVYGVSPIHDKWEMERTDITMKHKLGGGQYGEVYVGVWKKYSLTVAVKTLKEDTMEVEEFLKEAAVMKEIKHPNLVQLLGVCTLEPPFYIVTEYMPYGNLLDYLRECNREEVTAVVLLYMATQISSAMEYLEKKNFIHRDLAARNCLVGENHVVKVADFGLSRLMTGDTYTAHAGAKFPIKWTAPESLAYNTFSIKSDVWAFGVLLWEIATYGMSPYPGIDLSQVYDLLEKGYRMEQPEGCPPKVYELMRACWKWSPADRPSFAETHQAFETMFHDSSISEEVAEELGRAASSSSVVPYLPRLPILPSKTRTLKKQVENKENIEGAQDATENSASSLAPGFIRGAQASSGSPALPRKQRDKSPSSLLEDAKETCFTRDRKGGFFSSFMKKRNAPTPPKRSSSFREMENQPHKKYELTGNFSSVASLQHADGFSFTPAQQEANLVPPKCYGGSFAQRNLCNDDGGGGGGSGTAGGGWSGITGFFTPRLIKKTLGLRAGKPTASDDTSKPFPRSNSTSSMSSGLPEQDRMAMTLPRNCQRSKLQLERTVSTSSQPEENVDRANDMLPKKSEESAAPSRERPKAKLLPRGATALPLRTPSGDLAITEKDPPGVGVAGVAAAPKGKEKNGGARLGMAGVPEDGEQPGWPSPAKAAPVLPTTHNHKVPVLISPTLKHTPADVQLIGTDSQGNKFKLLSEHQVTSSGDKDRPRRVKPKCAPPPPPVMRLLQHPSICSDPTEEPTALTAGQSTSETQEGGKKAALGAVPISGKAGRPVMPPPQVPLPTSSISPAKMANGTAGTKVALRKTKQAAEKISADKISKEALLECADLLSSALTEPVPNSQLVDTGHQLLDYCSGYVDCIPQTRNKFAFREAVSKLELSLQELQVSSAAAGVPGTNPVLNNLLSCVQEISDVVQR

C=CC(=O)Nc1ccccc1Nc1nc(Nc2ccc(N3CCN(C)CC3)cc2)ncc1C(=O)Nc1c(C)cccc1Cl
Activity [1]: 0.35% | Activity [2]: 100% | Activity [3]: 100% | Activity [4]: 64% | Activity [5]: 100% | Activity [6]: 100% | Activity [7]: 100% | Activity [8]: 79% | Activity [9]: 100% | Activity [10]: 74% | Activity [11]: 100% | Activity [12]: 99% | Activity [13]: 100% | Activity [14]: 100% | Activity [15]: 96% | Activity [16]: 100% | Activity [17]: 100% | Activity [18]: 90% | Activity [19]: 95% | Activity [20]: 87% | Activity [21]: 100% | Activity [22]: 100%
